The results in this text go back to ChEMBL document CHEMBL1122658, “Amnesia-reversal activity of a series of N-[(disubstituted-amino)alkyl] -2-oxo-1-pyrrolidineacetamides, including pramiracetam” (1984).

Common to all, as to type: functional
What all share (conditions): route intraperitoneal

The test system of experiment [1] is Mus musculus. The experiment is described as follows: Ability to reverse electroconvulsive shock induced amnesia in mice, after administering intraperitoneally at a dose of 1.25 mg/kg. The gist of the method:
(§1)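 Male CF-1 mice (20-25 g), five groups of 20, trained in one trial on step-through inhibitory avoidance (darkened chamber). ECS given 2 h after training. Test drug or vehicle placebo injected ip 2 h after ECS, 1 h before retention test. Entry into box within 60 s scored as amnesia. % reversal = (drug − base-line ECS+placebo)/(ceiling no-ECS+placebo − base-line) ×100.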

For experiment [2], the system named is Mus musculus. The experiment is described as follows: Ability to reverse electroconvulsive shock (ECS) induced amnesia in mice, after administering intraperitoneally, at a dose of 0.63 mg/kg. The gist of the method: as §1
The test system of experiment [3] is Mus musculus. The experiment is described as follows: Ability to reverse electroconvulsive shock induced amnesia in mice, after administering intraperitoneally at a dose of 20.0 mg/kg. The gist of the method:
as §1

Experiment [4] deals with Mus musculus. As to the kind of experiment: Ability to reverse electroconvulsive shock induced amnesia in mice, after administering intraperitoneally at a dose of 2.5 mg/kg. The essentials:
as §1

Experiment [5] relates to Mus musculus. The experiment is described as follows: Ability to reverse electroconvulsive shock induced amnesia in mice, after administering intraperitoneally at a dose of 5 mg/kg. The essentials:
as §1

For experiment [6], the system named is Mus musculus. As to the kind of experiment: Ability to reverse electroconvulsive shock (ECS) induced amnesia in mice, after administering intraperitoneally, at a dose of 80.0 mg/kg. The essentials: as §1
Experiment [7] has as its system Mus musculus. The experiment is described as follows: Ability to reverse electroconvulsive shock (ECS) induced amnesia in mice, after administering intraperitoneally, at a dose of 80 mg/kg. The gist of the method: as §1
Experiment [8] relates to Mus musculus. The experiment is described as follows: Ability to reverse electroconvulsive shock (ECS) induced amnesia in mice, after administering intraperitoneally, at a dose of 5 mg/kg. The gist of the method: as §1
Experiment [9] deals with Mus musculus. The experiment is described as follows: Ability to reverse electroconvulsive shock induced amnesia in mice, after administering intraperitoneally at a dose of 20 mg/kg. The essentials: as §1
The test system of experiment [10] is Mus musculus. The experiment is described as follows: Ability to reverse electroconvulsive shock (ECS) induced amnesia in mice, after administering intraperitoneally, at a dose of 160 mg/kg. The essentials: as §1
Experiment [11] relates to Mus musculus. The experiment is described as follows: Ability to reverse electroconvulsive shock (ECS) induced amnesia in mice, after administering intraperitoneally, at a dose of 0.31 mg/kg. The essentials:
as §1

`C[C@@H]1CCC[C@H](C)N1CCNC(=O)CN1CCCC1=O`: the Amnesia reversal in the experiment with Mus musculus [1] was 20%; in the experiment on Mus musculus [2], 10%; with Mus musculus [3] it was 70%; with Mus musculus [4] it was 50%; in the experiment on Mus musculus [5] it was 70%; in the experiment with Mus musculus [6], 10%.
Consider `CC1CCCC(C)N1CCNC(=O)CN1CC(c2ccccc2)CC1=O` (stereo not given), for which the Amnesia reversal in the experiment with Mus musculus [1] was found to be 10%; with Mus musculus [7], 33%; with Mus musculus [2], 0%; with Mus musculus [8], 67%; with Mus musculus [9], 44%; with Mus musculus [4], 40%.
On to `CC(C)N(CCCNC(=O)CN1CCCC1=O)C(C)C`, for which the Amnesia reversal in the experiment on Mus musculus [1] turned out to be 9%; with Mus musculus [2], 0%; with Mus musculus [3], 20%; with Mus musculus [4] it was 0%; with Mus musculus [5], 30%; with Mus musculus [6], 30%.
Regarding `CC(CNC(=O)CN1C(=O)CCC1C)N1CCCCC1` (stereo not given), the results for the Amnesia reversal in the experiment on Mus musculus [7], with Mus musculus [8] and with Mus musculus [9] were 45%, 18% and 36%, respectively.
Regarding `CC(C(=O)NCCN1C(C)CCCC1C)N1CCCC1=O` (stereo not given), the figures for the Amnesia reversal in the experiment on Mus musculus [7], with Mus musculus [8] and with Mus musculus [9] were 61%, 17% and 42%, respectively.
For `CC1CCCC(C)N1CCNC(=O)CN1C(=O)CCC1(C)C` (stereo not given), the values for the Amnesia reversal in the experiment on Mus musculus [7], in the experiment with Mus musculus [9] and with Mus musculus [10] were 44%, 22% and 80%, respectively.
For `CC(CNC(=O)CN1CCCC1=O)N1CCCCC1` (stereo not given), the Amnesia reversal in the experiment with Mus musculus [7], with Mus musculus [8] and in the experiment with Mus musculus [9] was 0% in each case.
Consider `CCN(CC)CCNC(=O)CN1CC(c2ccccc2)CC1=O` (stereo not given), for which the Amnesia reversal was 0% in the experiment with Mus musculus [1]; 0% in the experiment with Mus musculus [2]; 0% in the experiment with Mus musculus [3]; 27% in the experiment on Mus musculus [4]; 42% with Mus musculus [5]; 8% in the experiment with Mus musculus [6].
Consider `C[C@H]1CCC[C@H](C)N1CCNC(=O)CN1CCCC1=O`, for which the Amnesia reversal in the experiment on Mus musculus [1] was 45%; in the experiment on Mus musculus [8] it was 48%; in the experiment with Mus musculus [3] it was 25%; in the experiment with Mus musculus [4], 82%; in the experiment on Mus musculus [6], 17%.
Consider `C[C@H](N)Cc1ccccc1` [DEXTROAMPHETAMINE], for which the values for the Amnesia reversal in the experiment with Mus musculus [1], with Mus musculus [2] and in the experiment with Mus musculus [11] were 40%, 15% and 10%, respectively.
As for `CC(C)N(CCCCNC(=O)CN1CCCC1=O)C(C)C`, the Amnesia reversal with Mus musculus [1] worked out at 8%; in the experiment on Mus musculus [2], 0%; in the experiment with Mus musculus [3] it was 31%; in the experiment on Mus musculus [4], 8%; with Mus musculus [5], 31%; with Mus musculus [6], 15%.
As for `O=C(CN1CCCC1=O)NCCN1CCCCC1`, the Amnesia reversal in the experiment on Mus musculus [1] was 64%; in the experiment on Mus musculus [2], 18%; with Mus musculus [3], 0%; with Mus musculus [4], 45%; with Mus musculus [5], 45%; in the experiment with Mus musculus [6] it was 0%.
Take `C=C(C)[C@@H]1[C@H]2OC(=O)[C@@H]1[C@]1(O)C[C@H]3OC34C(=O)O[C@H]2[C@@]41C.CC(C)(O)[C@@H]1[C@H]2OC(=O)[C@@H]1[C@]1(O)C[C@H]3OC34C(=O)O[C@H]2[C@@]41C` (stereo not given in full) [PICROTOXIN]: the Amnesia reversal in the experiment with Mus musculus [1], in the experiment on Mus musculus [2], in the experiment with Mus musculus [11], with Mus musculus [4] and with Mus musculus [5] was 5% in each case.
In the case of `CN(C)CCCNC(=O)CN1CCCC1=O`, the Amnesia reversal in the experiment with Mus musculus [3] is 46%; with Mus musculus [5], 31%; in the experiment with Mus musculus [6], 46%.
For the compound `CC(C)N(CCNC(=O)CN1CCCC1=O)C(C)C` [PRAMIRACETAM], the Amnesia reversal with Mus musculus [1] was found to be 30%; in the experiment with Mus musculus [2], 0%; in the experiment with Mus musculus [3], 82%; in the experiment with Mus musculus [4], 60%; in the experiment on Mus musculus [5], 96%; in the experiment on Mus musculus [6], 18%.
For `CN(C)CCNC(=O)CN1CCCC1=O.Cl`, the Amnesia reversal in the experiment with Mus musculus [8] was 50%.
With `CC1CCC(=O)N1CC(=O)NCCN(C(C)C)C(C)C` (stereo not given), the Amnesia reversal amounted to 56% in the experiment on Mus musculus [7], 0% in the experiment on Mus musculus [8] and 0% in the experiment with Mus musculus [9].
Turning to `CC1CCC(=O)N1CC(=O)NCCCN(C(C)C)C(C)C` (stereo not given), the Amnesia reversal in the experiment with Mus musculus [7] is reported as 30%; in the experiment on Mus musculus [8] it was 40%; in the experiment on Mus musculus [9] it was 0%; in the experiment on Mus musculus [10] it was 20%.
In the case of `CC1CCC(=O)N1CC(=O)NCCCN1C(C)CCCC1C` (stereo not given), the figures for the Amnesia reversal with Mus musculus [7], in the experiment on Mus musculus [8] and with Mus musculus [9] were 10%, 0% and 30%, respectively.
Turning to `CCC1CCC(=O)N1CC(=O)NCCN1C(C)CCCC1C` (stereo not given), the figures for the Amnesia reversal with Mus musculus [7], in the experiment with Mus musculus [8] and in the experiment on Mus musculus [9] were 27%, 27% and 40%, respectively.
As for `CC1CCCC(C)N1CCCNC(=O)CN1CCCC1=O` (stereo not given), the Amnesia reversal came out at 25% with Mus musculus [1]; 55% in the experiment with Mus musculus [3]; 60% in the experiment on Mus musculus [10]; 33% in the experiment with Mus musculus [4]; 50% in the experiment on Mus musculus [5]; 100% in the experiment on Mus musculus [6].
In the case of `CCN(CC)CCNC(=O)CN1CCCC1=O`, the Amnesia reversal with Mus musculus [7] is on record as 31%; with Mus musculus [8], 15%; in the experiment on Mus musculus [9], 46%.
Take `CC1CCCC(C)N1CCCNC(=O)CN1CC(c2ccccc2)CC1=O` (stereo not given): the Amnesia reversal with Mus musculus [7] came to 50%; in the experiment with Mus musculus [8], 0%; in the experiment with Mus musculus [9] it was 0%.
Take `CN(C)CCCN1c2ccccc2Sc2ccc(Cl)cc21` [CHLORPROMAZINE]: the Amnesia reversal in the experiment on Mus musculus [1] came to 10%; in the experiment with Mus musculus [2], 20%; in the experiment on Mus musculus [11], 15%; in the experiment on Mus musculus [4] it was 0%; in the experiment on Mus musculus [5] it was 0%.
For the compound `C1CCc2nnnn2CC1.O=C(O)c1cccnc1`, the Amnesia reversal in the experiment with Mus musculus [7] is listed as 9%; with Mus musculus [9], 0%; in the experiment with Mus musculus [5] it was 0%.
Consider `NC(=O)CN1CC(c2ccccc2)CC1=O` (stereo not given), for which the Amnesia reversal was found to be 0% in the experiment on Mus musculus [1]; 0% in the experiment with Mus musculus [2]; 0% with Mus musculus [3]; 0% in the experiment on Mus musculus [4]; 15% in the experiment with Mus musculus [5]; 0% in the experiment with Mus musculus [6].
With `CCC1CCCC(CC)N1CCCNC(=O)CN1CCCC1=O` (stereo not given), the Amnesia reversal in the experiment with Mus musculus [1] amounted to 0%; in the experiment with Mus musculus [8], 42%; in the experiment on Mus musculus [3], 42%; in the experiment on Mus musculus [4], 0%; in the experiment with Mus musculus [6] it was 17%.
Regarding `CC(C)N(C)CCNC(=O)CN1CCCC1=O`, the Amnesia reversal with Mus musculus [7] is 0%; with Mus musculus [8], 21%; in the experiment on Mus musculus [9], 0%.
With `COC(=O)[C@H]1[C@@H](OC(=O)c2ccccc2)C[C@@H]2CC[C@H]1N2C` [COCAINE], the Amnesia reversal with Mus musculus [1] worked out at 10%; in the experiment with Mus musculus [2], 10%; in the experiment with Mus musculus [11], 15%; in the experiment with Mus musculus [4], 15%; in the experiment with Mus musculus [5] it was 10%.
Regarding `CC1CCCC(C)N1CCCNC(=O)CN1C(=O)CCC1(C)C` (stereo not given), the Amnesia reversal in the experiment with Mus musculus [8] turned out to be 25%; in the experiment with Mus musculus [9], 58%; in the experiment with Mus musculus [10], 33%; in the experiment on Mus musculus [6] it was 50%.
Take `NC(=O)CN1CCC(c2ccccc2)C1=O` (stereo not given): the Amnesia reversal in the experiment on Mus musculus [3] was determined as 17%; with Mus musculus [5] it was 8%; with Mus musculus [6], 33%.
For the compound `CC(C(=O)NCCCN1C(C)CCCC1C)N1CCCC1=O` (stereo not given), the Amnesia reversal in the experiment on Mus musculus [7] came to 23%; in the experiment with Mus musculus [3], 50%; in the experiment on Mus musculus [10], 30%; in the experiment with Mus musculus [5], 8%.
With `CC(C)N(CCCNC(=O)CN1CC(c2ccccc2)CC1=O)C(C)C` (stereo not given), the Amnesia reversal in the experiment on Mus musculus [1] turned out to be 0%; in the experiment with Mus musculus [2] it was 9%; in the experiment with Mus musculus [3] it was 55%; in the experiment on Mus musculus [4] it was 45%; in the experiment on Mus musculus [5], 82%; with Mus musculus [6] it was 27%.
Regarding `CC1CC(C)N(CCCNC(=O)CN2CCCC2=O)C(C)(C)C1` (stereo not given), the figures for the Amnesia reversal in the experiment with Mus musculus [7], in the experiment on Mus musculus [8] and in the experiment with Mus musculus [9] were 45%, 9% and 18%, respectively.
Consider `CC1CCC(=O)N1CC(=O)NCCN1C(C)CCCC1C` (stereo not given), for which the Amnesia reversal with Mus musculus [1] amounted to 58%; in the experiment with Mus musculus [7], 0%; in the experiment on Mus musculus [2] it was 33%; in the experiment on Mus musculus [8], 55%; with Mus musculus [9], 36%; in the experiment on Mus musculus [4], 67%.
As to `CC1CCCC(C)N1CCNC(=O)CN1CCCCC1=O` (stereo not given), the Amnesia reversal in the experiment on Mus musculus [3] is 10%; in the experiment with Mus musculus [5] it was 20%; in the experiment on Mus musculus [6], 60%.
With `CC1CCCC(C)N1CCNC(=O)CCN1CCCC1=O` (stereo not given), the Amnesia reversal is 42% in the experiment on Mus musculus [3], 33% in the experiment on Mus musculus [5] and 17% in the experiment on Mus musculus [6].
